Avidin fluor = avidin bead compound fluorescence profile; Avidin beads, compound fluorescence 488/530 nm, flow cytometry; active compounds read high; fluorescence (KMESF) at 10 µM; actives 0.38% (n = 220,000); AID 1775; in the data active = fluorescence above about 47
L major viab = inhibitors of Leishmania major promastigote growth. Leishmania major promastigotes, resazurin fluorescence viability. inhibition, % at 10 µM. actives 9% (n = 200,000). AID 1063;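 note: promastigotes grown with compound for 44 hours at 28 °C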
ABCG2 inh = blocks JC-1 efflux by human ABCG2 transporter. Q9UNQ0. IgMXP3 cells, flow cytometry. inhibition, % at 6.6 µM. actives 0.1% (n = 190,000);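 active = inhibition above 80%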
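Measure – % inhibition of efflux relative to nicardipine and DMSO · Test system – ABCG2 IgMXP3 and barcoded ABCB1 CCRF-Adr cell mix · Control set – nicardipine as high control, DMSO as low control · Compound – one concentration, 6.6 µM final · Signal – flow cytometry of retained JC-1 fluorescence · Timing – 10 min exposure at 25 °C with rotation, no wash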
GSH bead fluor = compound fluoresces at 488/530 nm on GSH beads. GSH beads flow cytometry, compound fluorescence 488/530 nm; active compounds read high. fluorescence (KMESF) at 10 µM. actives 0.25% (n = 190,000); in the data active = fluorescence above about 89;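 note: glutathione beads carrying GST-tagged Bcl family fusion proteins plus one bare bead set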
ABCB1 inh = human ABCB1 inhibition, ABCG2 as counter-screen. P08183. CCRF-Adr cells, JC-1 efflux, flow cytometry. inhibition, % at 6.6 µM. actives 0.067% (n = 190,000). AID 1326; in the data active = inhibition above about 40%;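 note: higher value means more JC-1 retained so stronger ABCB1 efflux block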
PKD1 kinase inh = blocks activity of human protein kinase D1 | PKD1 kinase fluorescence polarization assay | inhibition, % (concentration not given with the values) | actives 0.056% (n = 200,000) | AID 797
Target sequence (Q15139 whole entry, looked up): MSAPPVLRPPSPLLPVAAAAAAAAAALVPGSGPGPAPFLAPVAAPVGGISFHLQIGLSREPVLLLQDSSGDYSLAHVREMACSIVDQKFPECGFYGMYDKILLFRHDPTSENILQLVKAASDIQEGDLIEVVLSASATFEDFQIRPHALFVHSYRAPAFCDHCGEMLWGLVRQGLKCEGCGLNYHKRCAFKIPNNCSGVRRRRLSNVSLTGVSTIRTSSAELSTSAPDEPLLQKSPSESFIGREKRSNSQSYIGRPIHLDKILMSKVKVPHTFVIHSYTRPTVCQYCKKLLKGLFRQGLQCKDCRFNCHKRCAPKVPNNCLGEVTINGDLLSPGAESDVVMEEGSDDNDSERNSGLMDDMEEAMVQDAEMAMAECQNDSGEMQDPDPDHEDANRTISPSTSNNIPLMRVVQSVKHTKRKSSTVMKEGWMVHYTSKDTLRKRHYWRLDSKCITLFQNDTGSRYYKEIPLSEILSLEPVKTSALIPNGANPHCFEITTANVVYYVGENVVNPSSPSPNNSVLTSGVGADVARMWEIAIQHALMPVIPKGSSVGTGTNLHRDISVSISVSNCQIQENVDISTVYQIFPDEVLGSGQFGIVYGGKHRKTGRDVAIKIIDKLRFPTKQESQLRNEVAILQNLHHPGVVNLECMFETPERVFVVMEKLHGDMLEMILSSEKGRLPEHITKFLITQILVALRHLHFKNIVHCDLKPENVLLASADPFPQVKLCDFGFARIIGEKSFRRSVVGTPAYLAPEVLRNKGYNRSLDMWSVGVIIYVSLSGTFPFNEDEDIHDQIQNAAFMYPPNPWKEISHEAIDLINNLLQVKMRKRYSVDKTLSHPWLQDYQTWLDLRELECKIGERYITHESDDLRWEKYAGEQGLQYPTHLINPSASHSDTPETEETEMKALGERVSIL
Each line names hits and unclear results; the compound was inactive in the other large screens. The sample as a whole holds a higher share of hits than the screen did. Cut-off read from the data, not from the text of the source, unless noted: active = inhibition above about 50%; inactive = the rest.

Cc1cccc(COc2ccc(/C=N/NC(=O)c3nnn(-c4nonc4N)c3COc3ccc(F)cc3)cc2)c1	none (no result: L major viab, ABCG2 inh, GSH bead fluor, ABCB1 inh, PKD1 kinase inh)
CC1(C)CCCN(C(=O)c2ccc3c(c2NCCO)C(=O)c2ccccc2C3=O)C1	L major viab 100
Cc1ccc(NC(=O)N(C2CCCCC2)C(C)c2cccnc2)cc1C (centres undefined)	L major viab 83
O=S(=O)(CCc1ccccc1)/N=C/c1cccs1	Avidin fluor 51
Cc1ccccc1NC(=O)CCN1CCc2ccccc2C1	none
CCn1c(-c2ccc(N)cc2)nc2ccccc21	none
OC1(c2cccc(C(F)(F)F)c2)CCN(c2ncnc3c2[nH]c2ccccc23)CC1	L major viab 98.3
Cc1ccc(NC(=O)NC2CCCN2S(=O)(=O)c2ccc(Cl)cc2)cc1 (centres undefined)	L major viab 62.4
CCOC(=O)N1CCN(C(=O)CN(C2CCCCC2)S(=O)(=O)c2ccc(C)cc2)CC1	none
Cc1cc(C(=O)NNC(=O)NC(C)C)no1	none (no result: L major viab, ABCG2 inh, GSH bead fluor, ABCB1 inh, PKD1 kinase inh)
Cn1c(SCc2ccccc2F)nnc1-c1ccccn1	none
COc1ccc(S(=O)(=O)N2CCc3ccccc32)cc1C(=O)NCCc1ccccn1	none
COC(=O)c1ccccc1OC(=O)c1ccc(Br)o1	none
COc1ccc(N(CCCN2C(=O)c3cccc4cccc(c34)C2=O)C(=O)c2ccncc2)cc1	L major viab 69
CCOC(=O)C1=C(C)NC(=S)NC1/C=C/c1ccccc1 (centres undefined)	none
O=C(/C=C/c1ccncc1)c1ccc2c(c1)OCCO2	L major viab 100
Cc1nn(Cc2ccccc2)c(C)c1NC(=O)CSc1nc2c(c(C(F)(F)F)n1)CCc1ccccc1-2	L major viab 68
O=c1c2ccccc2c(C=NC2CCN(Cc3ccccc3)CC2)c(O)n1Cc1ccc2c(c1)OCO2	L major viab 87.1
COC(=O)c1cc(OC)c(OC)c(OC)c1N	GSH bead fluor 259
COc1ccc(C(=O)NC(=S)Nc2ccc(CN3CCCCC3)cc2)cc1Cl	L major viab 98.7
Cc1c(-n2c(SCC(=O)C(C)(C)C)nc3ccccc3c2=O)c(=O)n(-c2ccccc2)n1C	none
O=C(O)c1nn(CC(=O)N2CCN(S(=O)(=O)c3ccc(Cl)cc3)CC2)c(=O)c2ccccc12	none (no result: L major viab, ABCG2 inh, GSH bead fluor, ABCB1 inh, PKD1 kinase inh)
O=[N+]([O-])c1ccc(C2=NN(c3ccccc3)C(c3ccco3)C2)cc1 (centres undefined)	none (no result: L major viab, ABCG2 inh, GSH bead fluor, ABCB1 inh, PKD1 kinase inh)
CNCCCCOc1ccccc1-c1ccccc1	none
CN(C)c1ccc(N=Nc2ccccc2C(=O)OCC(=O)NCC2CCCCC2)cc1	L major viab 97
N#Cc1cc(C(=O)c2cc(Cl)ccc2O)cn(-c2ccccc2)c1=O	none
O=C(NC(NC(=S)Nc1c(Cl)cccc1Cl)C(Cl)(Cl)Cl)OCc1ccccc1 (centres undefined)	L major viab 98.4 (no result: ABCB1 inh)
CO/N=C(\Cn1ncc(NC2CCCCC2)c(Br)c1=O)c1ccc(Cl)cc1	none
COc1cc(C(=O)O/N=C2\C=CC(=O)C=C2C)cc(OC)c1OC	L major viab 97.2
CC(C)(C)NCCOc1ccc(Br)cc1	L major viab 95.2
C(=N\Nc1nc2ccccc2s1)/c1ccc2c(c1)OCO2	none
Cn1c(SCC(=O)N2CCN(c3ccccc3)CC2)nnc1-c1ccncc1	none
CC(C)(CO)NCc1ccccc1OCC(=O)Nc1ccccc1	none
CNc1nc(Cl)nc(Nc2ccccc2)n1	none
COc1ccccc1C(=O)OCc1nc(N)nc(Nc2ccccc2C)n1	none
COc1ccc(NC(=S)N2CCCC(c3nc4ccc(C)cc4[nH]3)C2)c(OC)c1 (centres undefined)	L major viab 100
Cc1cc(OC(C)C(=O)N/N=C/CC(C)c2ccccc2)ccc1Cl (centres undefined)	none (no result: ABCG2 inh, ABCB1 inh)
CSc1nc2nccc(/C=C\c3ccccc3)n2n1	L major viab 86
Cc1ccc(S(=O)(=O)N2CCN(CC(=O)NC3CCCc4ccccc43)CC2)cc1C (centres undefined)	L major viab 98
COc1ccc(C(=O)N/N=C/c2sc3ccccc3c2O)cc1	L major viab 76.7
CCOc1ccc2nc(NC(=O)Cn3[nH]c(=O)c4ccccc4c3=O)sc2c1	none (no result: L major viab, ABCG2 inh, GSH bead fluor, ABCB1 inh, PKD1 kinase inh)
COc1ccc(C)cc1NC(=O)NC1CCN(Cc2ccccc2)CC1	L major viab 64.8
CCCC(C)NC(=O)COC(=O)c1cccc(NS(C)(=O)=O)c1 (centres undefined)	none (no result: L major viab, ABCG2 inh, GSH bead fluor, ABCB1 inh, PKD1 kinase inh)
COc1ccc(N(C(=O)c2ccccc2C)S(=O)(=O)c2cccs2)cc1	L major viab 94
CCc1nc(N2CCN(C(=O)c3ccco3)CC2)c2oc3ccccc3c2n1	L major viab 83
N#Cc1ncc(Cl)c2ccccc12	none (no result: L major viab, ABCG2 inh, GSH bead fluor, ABCB1 inh, PKD1 kinase inh)
CC(C)c1ccc(-c2c(C#N)c(N)nc(SCC(=O)N3CCCCCC3)c2C#N)cc1	L major viab 51
CC[n+]1c(/C=C(\C)Nc2ccccc2)sc2ccccc21	L major viab 98.8 (no result: ABCB1 inh)
COc1ccccc1N1CCN(C(=O)c2c(-c3ccccc3Cl)noc2C)CC1	none
COc1cc2c(cc1NC(=O)CSc1ccccc1)oc1ccccc12	none
COc1ccc(C(CC(=O)c2ccc(O)cc2)S(=O)(=O)c2ccc(C)cc2)cc1 (centres undefined)	L major viab 91
COc1ccc(NC(=S)Nc2ccccc2)cc1	none (no result: L major viab, ABCG2 inh, GSH bead fluor, ABCB1 inh, PKD1 kinase inh)
Cc1nn(-c2ccccc2)c(N2CCCC2)c1/C=C1\N=C(c2ccc(OC(C)C)cc2)OC1=O	none
C#CCN1C(=O)C(O)(CC(=O)/C=C/C=C/c2ccccc2)c2ccccc21 (centres undefined)	none
COc1cc2nc(N3CCN(C(=O)c4ccco4)CC3)nc(N)c2cc1OC	L major viab 100
NC(=O)NC(Cc1ccccc1)C(=O)Nc1ccc(S(N)(=O)=O)cc1 (centres undefined)	GSH bead fluor 253
O=C1NCCCC2c3c(cc(Br)c(O)c3Br)OC12N1CCOCC1 (centres undefined)	none
CC(C)(C)NCC(O)(c1ccc(Cl)cc1)c1ccc(Cl)cc1	none
O=C(CSc1nc2ccccc2[nH]1)Nc1ccc2c(c1)OCCO2	none
CN1CCN(C(=O)CSc2nc(-c3cccs3)cc(-c3cccs3)c2C#N)CC1	L major viab 66
c1cnc(N2CCN(Cc3ccc4c(c3)OCO4)CC2)nc1	none
Cc1nc2c(-c3ccccc3)c(C)nn2c(C)c1CCC(=O)O	none
COc1ccc(N(C(=O)CCl)C(C(=O)NCCc2ccccc2)c2cccs2)cc1Cl (centres undefined)	L major viab 100.4
CCCC(=O)OCCNc1cc(Sc2nccn2C)c2nonc2c1[N+](=O)[O-]	L major viab 99.9
Cc1ccc(C(=O)Nc2ccc3c(c2)CCC3)o1	none
CCOC(=O)N1CCC(N2C(=O)c3ccccc3C2Nc2ccc(S(=O)(=O)N(CC)CC)cc2)CC1 (centres undefined)	none
COc1ccc(NC(=S)N2CCC(c3nc4ccc(Cl)cc4[nH]3)CC2)c(OC)c1	none
COc1ccc(C(=O)C(/C=N/O)=N/Nc2ccc(F)cc2)cc1	none

Assay outcomes from PubChem.
